# Data as given in PubChem BioAssay AID624204 (Sanford-Burnham Center for Chemical Genomics, 2012).
# Hit rate of the full screen: of about 360,000 compounds, about 770 (0.21%) were called active. The list comes from a sample in which actives are over-represented; it also holds similar structures and randomly drawn compounds. Unmarked numbers belong to inactive results.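 How the source made its calls: active means inhibition at least 30% at 10 µM, raw YFP signal under a set limit, fluorescence ratio 0.5 to 1.5; inactive means the rest.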
# Target: Sentrin-specific protease 1 (Homo sapiens) (UniProt Q9P0U3)
# Test: human SENP1 catalytic domain inhibitors, primary screen, biochemical, FRET, uHTS (AID 624204);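 further: 0% = enzyme with DMSO and 100% = no enzyme wells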
# Conditions: recombinant SENP1 catalytic domain, CyPet-SUMO1-YPet FRET cleavage; at 10 µM; hits give high values
# Summary of the method: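 Controls: no-enzyme wells low, DMSO-plus-enzyme wells high control. Test system: human recombinant His6-tagged SENP1 catalytic domain enzyme. Reagent: SFCypet-SUMO1-SFYpet FRET protein substrate, 25 nM final. Doses: one dose per compound, 10 µM, 0.5% DMSO. Detection: FRET, CFP and YFP emission. Timing: 50 min reaction at room temperature.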
# Chain of Sentrin-specific protease 1 (Homo sapiens) (Q9P0U3 419-644 limits assumed): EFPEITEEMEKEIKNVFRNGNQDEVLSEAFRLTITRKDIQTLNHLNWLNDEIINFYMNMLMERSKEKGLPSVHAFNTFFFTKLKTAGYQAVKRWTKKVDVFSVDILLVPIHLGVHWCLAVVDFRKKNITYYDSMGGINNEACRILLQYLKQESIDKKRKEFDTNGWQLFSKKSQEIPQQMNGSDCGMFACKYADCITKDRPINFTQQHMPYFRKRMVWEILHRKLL
row,SMILES,inhibition
1,Clc1cccc(Cc2c(-c3cccc(Cl)c3)nc3ccc(Cl)cn23)c1,18.5%
2,CCn1nc(C(=O)NNC(=O)C2CSC3(C)CCC(=O)N23)c2ccccc2c1=O (configuration not stated),1.35%
3,Cc1ccc(S(=O)(=O)n2cccc2CO)cc1,-0.0494%
4,O=C1C2C3C=CC(C4CC34)C2C(=O)N1/N=C/c1ccc(-c2ccccc2[N+](=O)[O-])o1 (configuration not stated),-25.8%
5,CCCCN(C(=O)CSCC(=O)Nc1ccc(OC)cc1)c1c(N)n(CCC)c(=O)[nH]c1=O,-2.42%
6,CCOc1ccc(OCC(=O)OC(C)C(=O)NC2CCCCC2C)cc1 (configuration not stated),0.477%
7,CS(=O)(=O)Nc1ccccc1N=C(c1ccccc1)c1ccccc1,1.89%
8,Cc1cccc(NC(=O)c2ccc3c(=O)n(CC4CCCO4)c(=S)[nH]c3c2)c1 (configuration not stated),-0.024%
9,COCC(C)NC(=O)c1ccc(-n2nc(C(F)(F)F)cc2-c2cccs2)cc1 (configuration not stated),-1.75%
10,CO[C@H]1[C@@H]2C=CO[C@@H](O[C@H]3O[C@@H](CO)[C@H](O)[C@@H](O)[C@@H]3O)[C@@H]2[C@@]2(CO)O[C@@H]12,-2%
11,Cc1oc2c(F)c(F)c(F)c(F)c2c1S(=O)(=O)Nc1cccc(C(F)(F)F)c1,0.0743%
12,O=C(NC1CCCCC1)C1CC(=O)N(CCc2ccccc2)C1 (configuration not stated),1.46%
13,Cc1cc(C)cc(C(=O)OCC(=O)NCCNC(=O)COC(=O)c2cc(C)cc(C)c2)c1,0.612%
14,Cc1ccc(N=C2NC(=O)c3cccc([N+](=O)[O-])c32)cc1,1.42%
15,CCN(CC)S(=O)(=O)c1cc([N+](=O)[O-])ccc1N=Nc1c(O)n(C)c2ccccc12,38.9% (active)
16,O=C(C[C@H]1C[C@H]2c3cc(NS(=O)(=O)c4ccc(F)cc4)ccc3O[C@H]2[C@H](CO)O1)NCc1cc(F)ccc1F,-0.578%
17,CCOc1ccc(N(CC(=O)Nc2cccc(OC)c2)S(C)(=O)=O)cc1,-0.216%
18,CCCNC(=O)c1cc(C2CCCCN2S(=O)(=O)c2ccc(C#N)cc2)on1 (configuration not stated),2.5%
19,COCCNc1nc2nonc2nc1N1CCCC1c1nccs1 (configuration not stated),-72.6%

row,SMILES,inhibition
1,NS(=O)(=O)c1ccc(NC(=O)COC(=O)c2c3c(nc4ccccc24)/C(=C\c2ccc4c(c2)OCO4)CCC3)cc1,-24.4%
2,O=C(CNC(=O)c1ccc(Cl)cc1Cl)NCC(=O)Nc1ccccc1N1CCOCC1,4.8%
3,O=C(c1ccc(-n2cnnn2)cc1)N1CCN(C(c2ccccc2)c2ccccc2)CC1,0.954%
4,O=C(NC(=S)Nc1cccc2c(O)cccc12)c1cccc(Br)c1,-10.5%
5,CCOC(=O)N1CCN(CC(=O)c2ccc3c(c2)CCN3)CC1,-2.56%
6,N#Cc1ccc(C(c2ccc(C#N)cc2)n2cncn2)cc1,-1.95%
7,Cc1ccc(NC(=O)COC(=O)CCc2nc3ccccc3n2-c2ccccc2)c(C)c1,0.304%
8,C=CC[C@@H](Cc1ccc(F)cc1)C(=O)OC[C@H]1CCCN1C(=O)[C@H](CC=C)CC(=O)N(CCO)Cc1ccccc1,0.419%
9,COc1ccc(OC)c(C2C3=C(N=c4s/c(=C\c5cccc(O)c5)c(=O)n42)c2ccccc2CC3)c1 (configuration not stated),45.9% (active)
10,COC(=O)N/N=C/c1c[n+]([O-])c2ccccc2[n+]1[O-],58.5% (active)
11,CC(C)=CCN1CCN(Cc2cc3ccccc3[nH]2)CC1CCO (configuration not stated),-16.2%
12,Nn1c(SCc2ccccc2)nnc1C1CCCCC1,3.72%
13,O=C(COC(=O)/C=C/c1ccc(Br)o1)Nc1cccc(S(=O)(=O)N2CCOCC2)c1,-7.92%
14,CC(C)Cn1cnc2c1c(=O)n(CC(O)c1ccccc1)c(=O)n2CC(C)C (configuration not stated),1.26%
15,Cc1ccc(Nc2ccccc2N)cc1,54.5% (active)
16,CSc1ccc(CN2C(=O)NC3(CCCCCC3)C2=O)cc1,1.11%
17,Cn1c(-c2sc3cc(C(F)(F)F)cnc3c2-c2ccccc2)n[nH]c1=S,31.9% (active)
18,CNc1nccc(-c2ccc(Cl)cc2)c1C#N,-1.17%
19,CC(=O)c1cccc(-c2cnc3c(NC=O)cc(-c4ccc(N(C)C)cc4)cn23)c1,50% (active)

row,SMILES,inhibition
1,CNC(=S)N/N=C/c1ccc(N2CCOCC2)s1,-70.3%
2,CCn1nnnc1SCC(=O)c1ccc(C)cc1C,1.48%
3,CCN1C(=O)/C(=C2\SC(N3CCCCC3)=NC2=O)c2ccccc21,1.36%
4,O=C(CCn1nnc2ccccc2c1=O)N[C@@H](Cc1c[nH]c2ccccc12)C(=O)O,0.24%
5,N/C(=N\OC(=O)c1ccc2c(c1)OCO2)c1ccc(Br)cc1,2.72%
6,COC(=O)c1ccc(CNC(=O)C2CCC(=O)N(Cc3ccccn3)C2)cc1 (configuration not stated),0.319%
7,CC(C)(C)c1cc(NC(=O)NN2CCOCC2)nn1-c1c(Cl)cc(Cl)cc1Cl,2.79%
8,C[C@H](C(=O)CC(=O)OC(C)(C)C)[C@H](O)c1ccc(C(F)(F)F)cc1,0.388%
9,NC(=O)C1(Nc2ccc([N+](=O)[O-])cc2)CCCC1,-1.76%
10,CCN(CC)S(=O)(=O)c1ccc2c3c(cccc13)C(=O)S2,-5.16%
11,Fc1cccc(Cc2c(-c3cccc(Cl)c3)nc3ccc(Br)cn23)c1,45.8% (active)
12,Cn1cc(/C=C/C(=O)N2CCCC(C(=O)c3ccc(C(F)(F)F)cc3)C2)cn1 (configuration not stated),0.414%
13,COc1ccc(C(=O)C[n+]2ccc(N)c(C)c2C)cc1,1.97%
14,Fc1ccc(CNCc2ccc(Br)cc2)cc1,0.319%
15,CC(=O)NC1(c2cccc(F)c2)CCN(CC(=O)NC(C)C)CC1,-0.563%
16,COC(=O)CNC(=O)C(CCSC)NC(C)=O (configuration not stated),2.78%
17,O=C(CCN1C(=O)c2ccccc2C1=O)NNC(=O)c1ccc(Cl)cc1Cl,1.7%
18,CC(=O)c1cccc(-c2cnc3c(NC=O)cc(-c4ccc(N5CCN(C)CC5)cc4)cn23)c1,28%
19,O=C(COC(=O)Cn1cnc2ccccc21)Nc1cccc2c1C(=O)c1ccccc1C2=O,49.1% (active)
